Biological target: Scavenger receptor class B member 1 (Mus musculus) (UniProt Q61009)
Assay: mSR-BI lipid transfer blockers in CHO cells – ldlA[mSR-BI] CHO cells, fluorescence, dry powder, set 7, dose response (AID 588833)
Conditions: DiI-HDL uptake fluorescence, 3 h
In short: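 Test system: ldlA[mSR-BI] CHO cells; Reagent: DiI-labeled HDL at 10 µg/mL; Compound dosing: pin-transferred compounds; Times: 3 h uptake with compounds, 37 °C; Technique: bottom fluorescence, 550/595 nm.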

Chain of Scavenger receptor class B member 1 (Mus musculus) (Q61009 whole entry, looked up): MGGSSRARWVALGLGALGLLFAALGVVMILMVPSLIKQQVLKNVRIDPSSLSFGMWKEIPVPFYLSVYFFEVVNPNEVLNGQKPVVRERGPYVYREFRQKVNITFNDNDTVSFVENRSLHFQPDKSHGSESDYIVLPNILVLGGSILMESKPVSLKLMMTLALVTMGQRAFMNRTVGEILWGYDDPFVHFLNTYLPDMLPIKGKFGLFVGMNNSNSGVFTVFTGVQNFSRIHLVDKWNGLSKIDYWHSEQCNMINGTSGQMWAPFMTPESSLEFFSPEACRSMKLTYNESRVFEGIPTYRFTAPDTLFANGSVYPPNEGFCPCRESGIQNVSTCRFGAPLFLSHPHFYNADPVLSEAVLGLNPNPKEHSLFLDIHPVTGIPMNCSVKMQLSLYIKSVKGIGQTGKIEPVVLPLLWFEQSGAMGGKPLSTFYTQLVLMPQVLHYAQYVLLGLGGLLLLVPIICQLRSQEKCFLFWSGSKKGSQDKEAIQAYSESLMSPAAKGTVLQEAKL

AC50 [nM]	Structure (SMILES)
15.4	C[C@H](C(=O)NC1CCCC1)N(C(=O)Cn1nnc(-c2ccc3c(c2)OCO3)n1)C1CCCCC1
6.18	COCC(=O)N1CCc2cc(-c3csc(NC(=O)c4cc(OC)cc(OC)c4)n3)ccc21
0.536	CCCCCCC1CCC/C1=N\NC(N)=S (stereo not drawn)
